{"source": "PubChem BioAssay AID2805", "about": "(Sanford-Burnham Center for Chemical Genomics, 2010)", "note": "Screen size: about 330,000 compounds; about 780 (0.24%) were called active. What follows is part of a selection rich in actives, with near analogues and random picks from the rest. Unmarked numbers belong to inactive results.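 The calls were made as follows: active = activation factor of at least 2 at 20 µM; inactive = the rest.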", "data": [{"system": "intestinal alkaline phosphatase [Mus musculus]", "test": "activators of mouse IAP, primary screen, biochemical, luminescence, uHTS (AID 2805)", "settings": "muIAP, CDP-Star luminescence, 30 min; at 10 µM; stronger effect = higher value; 1 = vehicle-only enzyme signal, 0 = enzyme-free wells", "method_in_brief": "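also added = chemiluminescent substrate CDP-Star | test system = mouse IAP enzyme | signal = chemiluminescence readout | compound = DMSO-dissolved test compounds | incubation = 30 min at room temperature | benchmarks = DMSO wells, no-enzyme wells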", "values": [{"compound": "O=C(NCCOc1ccccc1F)Nc1ccc(Br)cc1", "activation factor": "2.2 (active)"}, {"compound": "COC(=O)c1scc(S(=O)(=O)C(C)(C)C)c1-n1cccc1", "activation factor": 0.97}, {"compound": "Cc1cc(=O)n2nc(N3CCCC(C(=O)N4CCN(C)CC4)C3)sc2n1", "note": "(configuration not stated)", "activation factor": 0.986}, {"compound": "C=CCCC(=O)Nc1nc(C)c(-c2csc(Nc3ccc(Cl)cc3)n2)s1", "activation factor": 0.878}, {"compound": "S=C(NC1CCCCC1)NN1CCOCC1", "activation factor": 0.975}, {"compound": "Cc1ccc(C)c(S(=O)(=O)N2CCCOC2CNC(=O)C(=O)NC2CCCCC2)c1", "note": "(configuration not stated)", "activation factor": 1.04}, {"compound": "O=C(NCc1ccccn1)Nc1ccc(Cl)cc1", "activation factor": 1.1}, {"compound": "O=C(NCC1CCCO1)c1ccccc1-c1nc(-c2ccccc2Cl)no1", "note": "(configuration not stated)", "activation factor": 0.926}, {"compound": "COc1cccc(NC(=O)C2CCCN2C(=O)OCc2ccccc2)c1", "note": "(configuration not stated)", "activation factor": 0.929}, {"compound": "COc1cc(OC)cc(-c2nc3ccccc3c(=O)n2NC(=O)c2cccnc2Cl)c1", "activation factor": 0.962}, {"compound": "CC(=O)N1CCC(N(C(=O)Nc2ccc(Cl)cc2)C(C)C)CC1", "activation factor": 1.1}, {"compound": "COCCNC(=O)CCCN1C(=O)c2ccccc2Sc2ncccc21", "activation factor": 1.03}, {"compound": "Cc1cc(C(F)(F)F)nn1CC(=O)N1CCCC1", "activation factor": 1.12}, {"compound": "CCNS(=O)(=O)c1ccc(NC(=O)Nc2cccc(C(F)(F)F)c2)cc1", "activation factor": "2.22 (active)"}, {"compound": "CN(CC(=O)N1CCN(c2ccccc2)CC1)S(=O)(=O)c1cccs1", "activation factor": 0.929}, {"compound": "O=C(CN1CCC(NC(=O)Nc2ccccc2)CC1)Nc1cccc([N+](=O)[O-])c1", "activation factor": 1.02}, {"compound": "COc1cc(NC(=O)Nc2ccc(C)cc2)cc([N+](=O)[O-])c1", "activation factor": 0.983}, {"compound": "CCc1cccc(CC)c1NC(=S)NCc1ccc2[nH]c(C)cc2c1", "activation factor": 1.06}, {"compound": "Cc1c(Cl)cccc1NC(=O)NCCCN1CCCC1=O", "activation factor": 1.01}, {"compound": "CCOC12CC(C)(C)CC(C)(CC3=C1C(=O)CC(C)(C)C3)C2", "note": "(configuration not stated)", "activation factor": 1.02}, {"compound": "CC(=O)c1cccc(NC(=O)N2CCCC2C(=O)NCCC(C)C)c1", "note": "(configuration not stated)", "activation factor": 0.988}, {"compound": "CCC1CCCCN1C(=S)Nc1ccc(SC(F)F)cc1", "note": "(configuration not stated)", "activation factor": 0.894}, {"compound": "COc1cc(NC(=S)NCc2ccc(S(N)(=O)=O)cc2)cc(OC)c1", "activation factor": 1.06}, {"compound": "CN1CCN(C(CNS(=O)(=O)c2cccs2)c2cccnc2)CC1", "note": "(configuration not stated)", "activation factor": 0.991}, {"compound": "Cc1cccc(NC(=S)NC23CN4CN(CN(C4)C2)C3)c1", "activation factor": 0.962}, {"compound": "Fc1ccccc1CNC(=S)Nc1ccc(Cl)cc1", "activation factor": "2.42 (active)"}, {"compound": "CC(C)c1cc(C(N)=O)c(NC(=O)c2cccc(COc3ccc(Br)cc3)c2)s1", "activation factor": 0.925}, {"compound": "C[C@H](CO)N1C[C@H](C)[C@@H](CN(C)C(=O)Nc2ccc3c(c2)OCO3)Oc2c(cccc2N(C)C)C1=O", "activation factor": 0.974}, {"compound": "Cc1noc(C)c1CSc1nc2cc(S(=O)(=O)N3CCOCC3)ccc2o1", "activation factor": 0.946}, {"compound": "Nc1nnc(SCC(=O)NC2CCCc3ccccc32)s1", "note": "(configuration not stated)", "activation factor": 1}, {"compound": "Cc1cccc(CN2CCC(CNC(=O)Nc3ccc(F)c(Cl)c3)CC2)c1", "activation factor": "3.26 (active)"}, {"compound": "COc1cccc2c(C)c(C(=O)O)[nH]c12", "activation factor": 0.981}, {"compound": "COc1ccccc1-c1nn(Cc2ccccc2)cc1C(=O)N1CCN(c2ncccn2)CC1", "activation factor": 0.95}, {"compound": "CS/C(=C\\C(=O)c1ccco1)Nc1ccccc1Cl", "activation factor": 0.883}, {"compound": "O=C(Nc1ccccc1)Nc1nnc(COc2ccccc2F)s1", "activation factor": 0.892}, {"compound": "CC(=O)Nc1cccc(C(=O)OCN2C(=O)c3ccccc3C2=O)c1", "activation factor": 0.892}, {"compound": "CN(c1cccc(NC(=O)Nc2ccc(Cl)cc2)c1)S(C)(=O)=O", "activation factor": "2.3 (active)"}, {"compound": "O=C(Nc1cccc(-c2cscn2)c1)C1CCN(Cc2ccsc2)CC1", "activation factor": 1.47}, {"compound": "O=C(CN1CCN(Cc2ccccc2)CC1)Nc1ccc(F)c(F)c1", "activation factor": 1.1}, {"compound": "CCN(CC)c1nc(-c2ccccc2)cc(C(F)(F)F)c1C#N", "activation factor": 0.949}, {"compound": "CN(c1cccc(NC(=O)c2ccc(CN3CCc4ccccc4C3)cc2)c1)S(C)(=O)=O", "activation factor": 1.06}, {"compound": "Cc1c(Cl)cccc1NC(=O)Nc1ccc(C(=O)N2CCCC2)cc1", "activation factor": "2 (active)"}, {"compound": "O=C(CSc1nnc(Cn2cnc3ccccc32)o1)c1ccccc1", "activation factor": 0.997}, {"compound": "O=C(Nc1cnn(Cc2ccc(Cl)cc2)c1)C1CCCC1", "activation factor": 0.956}, {"compound": "COc1cc(NC(=O)C2=CC(c3ccc(C)cc3)=NS(=O)(=O)N2C)cc(OC)c1OC", "activation factor": 0.84}, {"compound": "Cc1cc(Nc2ccc(Br)cc2F)n2ncnc2n1", "activation factor": 0.862}, {"compound": "CCCN(CC1COc2ccccc2O1)C(=S)Nc1ccc(C)cc1", "note": "(configuration not stated)", "activation factor": 1.14}, {"compound": "COc1ccc(C)cc1NC(=O)NCCCCc1ccccc1", "activation factor": 1.36}, {"compound": "Cc1ccc(NC(=S)Nc2ccc(F)cc2)cc1", "activation factor": 1.03}, {"compound": "COCc1cc(=O)n2[nH]c(C)c(-c3ccccc3)c2n1", "activation factor": 1.04}, {"compound": "CC1(C)CC(=O)c2sc(N)nc2C1", "activation factor": 0.979}, {"compound": "S=C(NCc1cccs1)Nc1ccc(Cl)cc1", "activation factor": 1.5}, {"compound": "Cc1cccc(NC(=S)Nc2ccc(Cl)c(Cl)c2)c1", "activation factor": 1.16}, {"compound": "Cc1cccc(C)c1NC(=O)C1(N(C(=O)c2ccccn2)c2ccc(O)cc2)CCCCC1", "activation factor": 1.01}, {"compound": "CC(NC(=S)Nc1ccc(OC(F)F)cc1)c1ccc(F)cc1", "note": "(configuration not stated)", "activation factor": "2.2 (active)"}, {"compound": "CCn1cc(CN2CCC(C(=O)Nc3cccc(-c4cccc(Cl)c4)c3)CC2)cn1", "activation factor": "5.15 (active)"}, {"compound": "S=C(NCCc1ccccc1)NCc1ccccc1Cl", "activation factor": "2.23 (active)"}, {"compound": "COc1cccc(-c2cccc(NC(=O)C3CCN(C4CCC4)CC3)c2)c1", "activation factor": 1.01}, {"compound": "O=C(NCCN1CCOCC1)Nc1cccc(Cl)c1", "activation factor": 0.941}, {"compound": "CC(NC(=S)Nc1ccc(S(N)(=O)=O)cc1)c1ccc2c(c1)OCO2", "note": "(configuration not stated)", "activation factor": 1.52}, {"compound": "COc1cc(CN2CCN(Cc3ccc(C)cc3)CC2)c([N+](=O)[O-])cc1OC", "activation factor": 0.893}, {"compound": "O=C(Nc1cccc(-c2cccc(Cl)c2)c1)C1CCN(C2CCC2)CC1", "activation factor": "6.17 (active)"}, {"compound": "Cc1ccc(NC(=O)Nc2cc(-c3ccccc3)nn2C)cc1Cl", "activation factor": 1.48}, {"compound": "N=c1c2c(-c3ccccc3)c(-c3ccccc3)n(Cc3ccccc3)c2ncn1CCCO", "activation factor": 0.982}, {"compound": "O=C(CN1CCC(O)(c2cccc(C(F)(F)F)c2)CC1)NCCc1ccccc1", "activation factor": 0.933}, {"compound": "N#Cc1cnn2cc(CCN3CCOCC3)c(-c3ccc(F)cc3)nc12", "activation factor": 0.899}, {"compound": "Cc1ccc(NC(=O)Nc2ccccc2)c(Br)c1", "activation factor": 1.26}, {"compound": "COc1cccc(NC(=O)CN2CCN(CC(=O)Nc3ccccc3Cl)CC2)c1", "activation factor": 0.978}, {"compound": "COc1cc(NC(=O)NCC2CCN(Cc3ccc(C)cc3)CC2)cc(OC)c1OC", "activation factor": "2.24 (active)"}, {"compound": "Cc1cc(C)cc(NC(=O)NC2CCCCCCC2)c1", "activation factor": "4.34 (active)"}, {"compound": "CSCC(=O)N1CCCC(C(=O)c2cc(F)ccc2F)C1", "note": "(configuration not stated)", "activation factor": 0.984}, {"compound": "O=C(CNC(=O)c1ccccc1Br)NNC(=O)c1cccs1", "activation factor": 0.934}, {"compound": "CC(C)(C)NS(=O)(=O)c1ccc(NC(=O)NC2CCCCC2)cc1", "activation factor": 1.7}, {"compound": "Cc1ccccc1NC(=O)NCC1CCN(Cc2cccc(Cl)c2)CC1", "activation factor": 1.72}, {"compound": "OCCCN1c2ccccc2Nc2nnc(-c3ccccc3)cc21", "activation factor": "2.5 (active)"}, {"compound": "CC1(C)Cc2cccc(OCC(=O)N3CCN(c4ccc([N+](=O)[O-])cc4)CC3)c2O1", "activation factor": 0.924}, {"compound": "Cc1cccc(NC(=S)NCc2ccc3[nH]c4c(c3c2)CCCC4)c1", "activation factor": "2.55 (active)"}, {"compound": "S=C(Nc1ccc(Br)cc1)NC1CCN(Cc2ccccc2)CC1", "activation factor": 1.46}, {"compound": "COCCn1c(C)cc(C(=O)CN2c3cccc4cccc(c34)S2(=O)=O)c1C", "activation factor": 1.06}, {"compound": "O=C(O)c1cc(S(=O)(=O)Nc2ccc3cn[nH]c3c2)ccc1Br", "activation factor": 0.965}, {"compound": "S=c1nccc(-c2cc(Cl)sc2Cl)[nH]1", "activation factor": 1.08}, {"compound": "O=C(COc1ccccc1F)NNC(=O)c1cc(Br)ccc1Cl", "activation factor": 0.932}, {"compound": "COc1cccc(NC(=O)C2C(c3ccccc3)C2(Cl)Cl)c1", "note": "(configuration not stated)", "activation factor": "2.76 (active)"}, {"compound": "Cc1cc(Cl)nc(NC(=O)Nc2cccc(Cl)c2)n1", "activation factor": 0.931}, {"compound": "CC(CNC(=O)c1ccc(N)cc1)NC(=O)c1ccc(N)cc1", "note": "(configuration not stated)", "activation factor": 1.09}, {"compound": "CCc1cc2c(=O)n(-c3ccccc3)c(SCC(=O)O)nc2s1", "activation factor": 1.03}, {"compound": "COc1ccc(OC)c(NC(=O)c2ccc3c(c2)CCN3S(C)(=O)=O)c1", "activation factor": 0.846}, {"compound": "O=CN1CCN(C(=O)c2ccc3c(c2)OCO3)CC1", "activation factor": 1.06}, {"compound": "O=C(NCc1ccccc1)c1ccc(S(=O)(=O)Nc2cccc(C(F)(F)F)c2)cc1", "activation factor": 0.856}, {"compound": "Cc1cc(C)c(S(=O)(=O)c2ccccc2)c(OC(=O)c2c(F)cccc2Cl)n1", "activation factor": 0.919}, {"compound": "COc1ccc(CN2CCC(n3nccc3NC(=O)CCCc3ccccc3)CC2)cc1C", "activation factor": "2.47 (active)"}, {"compound": "O=C(NCC1CCN(Cc2ccccc2Cl)CC1)Nc1cccc(Cl)c1", "activation factor": "3.53 (active)"}, {"compound": "Fc1ccccc1COc1ccccc1CNCc1ccncc1", "activation factor": 0.935}, {"compound": "CN(C)S(=O)(=O)c1cccc(NC(=S)NCc2ccc3c(c2)OCO3)c1", "activation factor": "2.5 (active)"}, {"compound": "COc1cccc(NC(=O)C2c3cc(OC)c(OC)cc3C(=O)N(C)C2c2cccnc2)c1", "note": "(configuration not stated)", "activation factor": 0.967}, {"compound": "O=C(c1ccc(O)cc1)c1ccc(C(=O)O)c(C(=O)O)c1", "activation factor": 1.01}, {"compound": "O=C(OCC1O[C@@H](OC(=O)c2cc(O)c(O)c(O)c2)[C@@H](OC(=O)c2cc(O)c(O)c(O)c2)[C@@H](OC(=O)c2cc(O)c(O)c(O)c2)[C@@H]1OC(=O)c1cc(O)c(O)c(O)c1)c1cc(O)c(O)c(O)c1", "note": "(some centres not stated)", "activation factor": 0.831}]}]}
